Reference: ChEMBL document CHEMBL3351454, “Design, synthesis, antimicrobial evaluation and molecular docking studies of some new thiophene, pyrazole and pyridone derivatives bearing sulfisoxazole moiety” (2014)
Values after ≈ are worked out from the molar mass of the structure shown. Active and inactive are the calls of the source. The calls are words filed in the database; no cut-off is given here.

Columns and labels:
Assay type in all cases: functional
[1] = tested on: Streptococcus pneumoniae; test: Antimicrobial activity against Streptococcus pneumoniae RCMB 010010 assessed as inhibition zone at 5 mg/ml after 24 hrs; conditions: RCMB 010010, 24 h, read-out: IZ
Method in brief: (§1)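 Agar diffusion on nutrient agar seeded with 10^6 CFU/mL bacteria. Filter-paper disks were loaded with 100 µL of a 5 mg/mL compound solution in DMF, with a DMF-only control. Incubation was 37 °C for 24 h. Inhibition zone in mm (mean ± SD, triplicate plates) was measured beyond the 6 mm diameter.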

[2] = tested on: Streptococcus pneumoniae; test: Antimicrobial activity against Streptococcus pneumoniae RCMB 010010 assessed as absence of turbidity after 24 hrs; conditions: RCMB 010010, 24 h
Method in brief: (§2)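 Broth microdilution in Müller–Hinton broth. DMF stocks at 1000 µg/mL were diluted in broth to give twofold serial dilutions over 500–0.007 µg/mL. Bacterial inoculum was about 10^6 CFU/mL in 96-well plates, sealed and incubated at 37 °C for 24 h in a humid chamber. MIC was taken as the lowest concentration with no visible turbidity. DMF and uninoculated-medium controls were included. Only compounds giving zones >10 mm were tested.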

[3] = tested on: Bacillus subtilis; test: Antimicrobial activity against Bacillis subtilis RCMB 010067 assessed as inhibition zone at 5 mg/ml after 24 hrs; conditions: RCMB 010067, 24 h, read-out: IZ; method in brief: as §1
[4] = tested on: Bacillus subtilis; test: Antimicrobial activity against Bacillis subtilis RCMB 010067 assessed as absence of turbidity after 24 hrs; conditions: RCMB 010067, 24 h; method in brief: as §2
[5] = tested on: Staphylococcus epidermidis; test: Antimicrobial activity against Staphylococcus epidermidis RCMB 010024 assessed as inhibition zone at 5 mg/ml after 24 hrs; conditions: RCMB 010024, 24 h, read-out: IZ; method in brief: as §1
[6] = tested on: Staphylococcus epidermidis; test: Antimicrobial activity against Staphylococcus epidermidis RCMB 010024 assessed as absence of turbidity after 24 hrs; conditions: RCMB 010024, 24 h; method in brief: as §2
[7] = tested on: Escherichia coli; test: Antimicrobial activity against Escherichia coli RCMB 010052 assessed as inhibition zone at 5 mg/ml after 24 hrs; conditions: RCMB 010052, 24 h, read-out: IZ; method in brief: as §1
[8] = tested on: Escherichia coli; test: Antimicrobial activity against Escherichia coli RCMB 010052 assessed as absence of turbidity after 24 hrs; conditions: RCMB 010052, 24 h; method in brief: as §2
[9] = tested on: Proteus vulgaris; test: Antimicrobial activity against Proteus vulgaris RCMB 010085 assessed as inhibition zone at 5 mg/ml after 24 hrs; conditions: for zone of inhibition at 5000 µg/mL: RCMB 010085, 24 h, read-out: IZ; method in brief: as §1
[10] = tested on: Proteus vulgaris; test: Antimicrobial activity against Proteus vulgaris RCMB 010085 assessed as absence of turbidity after 24 hrs; method in brief: as §2
[11] = tested on: Klebsiella pneumoniae; test: Antimicrobial activity against Klebsiella pneumoniae RCMB 010093 assessed as inhibition zone at 5 mg/ml after 24 hrs; conditions: RCMB 010093, 24 h, read-out: IZ; method in brief: as §1
[12] = tested on: Klebsiella pneumoniae; test: Antimicrobial activity against Klebsiella pneumoniae RCMB 010093 assessed as absence of turbidity after 24 hrs; conditions: RCMB 010093, 24 h; method in brief: as §2
[13] = tested on: Aspergillus fumigatus; test: Antifungal activity against Aspergillus fumigatus RCMB 02568 assessed as inhibition zone at 5 mg/ml after 48 hrs; conditions: RCMB 02568, 48 h, read-out: IZ
Method in brief: (§3)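 Disk diffusion on nutrient agar seeded with 10^4 CFU/mL fungus. Sterile filter-paper disks carried 100 µL of a 5 mg/mL DMF solution, and DMF alone served as control. Plates were incubated at 25 °C for 48 h. Mean inhibition zone in mm ± SD was read beyond the 6 mm diameter, in triplicate.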

[14] = tested on: Aspergillus fumigatus; test: Antifungal activity against Aspergillus fumigatus RCMB 02568 assessed as absence of turbidity after 48 hrs; conditions: RCMB 02568, 48 h
Method in brief: as §2, with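 “Sabouraud liquid medium.” for “Müller–Hinton broth.”, “Fungal” for “Bacterial”, “10^4” for “10^6”, “25” for “37”, “48” for “24”, “included.” for “included. Only compounds giving zones >10 mm were tested.”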

[15] = tested on: Syncephalastrum racemosum; test: Antifungal activity against Syncephalastrum racemosum RCMB 05922 assessed as inhibition zone at 5 mg/ml after 48 hrs; conditions: RCMB 05922, 48 h, read-out: IZ
[16] = tested on: Syncephalastrum racemosum; test: Antifungal activity against Syncephalastrum racemosum RCMB 05922 assessed as absence of turbidity after 48 hrs; conditions: RCMB 05922, 48 h
[17] = tested on: Geotrichum candidum; test: Antifungal activity against Geotrichum candidum RCMB 05097 assessed as inhibition zone at 5 mg/ml after 48 hrs; conditions: RCMB 05097, 48 h, read-out: IZ; method in brief: as §3
[18] = tested on: Geotrichum candidum; test: Antifungal activity against Geotrichum candidum RCMB 05097 assessed as absence of turbidity after 48 hrs; conditions: RCMB 05097, 48 h
Method in brief: as §2, with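 “Sabouraud liquid medium.” for “Müller–Hinton broth.”, “Fungal” for “Bacterial”, “10^4” for “10^6”, “25” for “37”, “48” for “24”, “included.” for “included. Only compounds giving zones >10 mm were tested.”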

MIC [2] [µg/mL]	MIC [4] [µg/mL]	MIC [6] [µg/mL]	MIC [8] [µg/mL]	MIC [10]	MIC [12] [µg/mL]	MIC [14] [µg/mL]	MIC [16] [µg/mL]	MIC [18] [µg/mL]	MIC ([10]; RCMB 010085, 24 h) [µg/mL]	Structure (SMILES)	zone of inhibition at 5000 µg/mL [1] [mm]	zone of inhibition at 5000 µg/mL [3] [mm]	zone of inhibition at 5000 µg/mL [5] [mm]	zone of inhibition at 5000 µg/mL [7] [mm]	Activity [9]	zone of inhibition at 5000 µg/mL [11] [mm]	zone of inhibition at 5000 µg/mL [13] [mm]	zone of inhibition at 5000 µg/mL [15] [mm]	zone of inhibition at 5000 µg/mL [17] [mm]	zone of inhibition at 5000 µg/mL [9] [mm]
0.98 (≈ 2 µM)	0.12 (≈ 0.245 µM)	3.9 (≈ 7.97 µM)	7.81 (≈ 16 µM)	inactive	3.9 (≈ 7.97 µM)	0.98 (≈ 2 µM)	0.98 (≈ 2 µM)	0.49 (≈ 1 µM)	–	C=CCNc1sc(C(C)=O)c(N)c1C(=O)Nc1ccc(S(=O)(=O)Nc2onc(C)c2C)cc1	20.6	23.7	19.3	18.3	inactive	18.9	20.6	21.1	21.9	–
0.49 (≈ 1.02 µM)	1.95 (≈ 4.04 µM)	3.9 (≈ 8.08 µM)	7.81 (≈ 16.2 µM)	–	15.6 (≈ 32.4 µM)	0.03 (≈ 0.0622 µM)	0.12 (≈ 0.249 µM)	125 (≈ 259 µM)	1.95 (≈ 4.04 µM)	COc1ccc(-c2[nH]nc(N)c2C(=O)Nc2ccc(S(=O)(=O)Nc3onc(C)c3C)cc2)cc1	22	20.4	18.9	17.8	–	17.1	26.1	24.4	13.6	19.6
0.12 (≈ 0.301 µM)	0.06 (≈ 0.151 µM)	0.98 (≈ 2.46 µM)	0.98 (≈ 2.46 µM)	–	0.98 (≈ 2.46 µM)	0.24 (≈ 0.602 µM)	1.95 (≈ 4.89 µM)	0.24 (≈ 0.602 µM)	1.85 (≈ 4.64 µM)	Cc1cc(C)n(-c2ccc(S(=O)(=O)Nc3onc(C)c3C)cc2)c(=O)c1C#N	23.8	25.3	21.4	20.9	–	21.4	22.9	20.3	23.1	19.5
0.98 (≈ 1.94 µM)	0.24 (≈ 0.476 µM)	1.95 (≈ 3.86 µM)	3.9 (≈ 7.73 µM)	–	0.98 (≈ 1.94 µM)	0.98 (≈ 1.94 µM)	3.9 (≈ 7.73 µM)	0.49 (≈ 0.971 µM)	7.81 (≈ 15.5 µM)	Cc1noc(NS(=O)(=O)c2ccc(-n3c(S)c(C#N)c(-c4cccnc4)c(C#N)c3=O)cc2)c1C	21.3	22.6	20	19.2	–	21	21.2	19.2	22	17.6
16.6 (≈ 35.9 µM)	3.9 (≈ 8.41 µM)	7.81 (≈ 16.8 µM)	15.6 (≈ 33.7 µM)	–	15.6 (≈ 33.7 µM)	62.5 (≈ 135 µM)	62.5 (≈ 135 µM)	31.2 (≈ 67.4 µM)	3.9 (≈ 8.41 µM)	CNc1sc(C(C)=O)c(N)c1C(=O)Nc1ccc(S(=O)(=O)Nc2onc(C)c2C)cc1	16.6	19.1	18.7	17.1	–	16.9	15.8	14.1	16.4	18.2
0.98 (≈ 1.68 µM)	0.24 (≈ 0.411 µM)	0.98 (≈ 1.68 µM)	0.007 (≈ 0.012 µM)	–	0.98 (≈ 1.68 µM)	0.06 (≈ 0.103 µM)	0.007 (≈ 0.012 µM)	0.12 (≈ 0.206 µM)	15.6 (≈ 26.7 µM)	CC(=O)c1sc(NC23CC4CC(CC(C4)C2)C3)c(C(=O)Nc2ccc(S(=O)(=O)Nc3onc(C)c3C)cc2)c1N	21.6	22.9	20.9	29.9	–	20.3	25.3	26.9	24.6	17.4
1.95 (≈ 3.74 µM)	1.95 (≈ 3.74 µM)	3.9 (≈ 7.48 µM)	31.2 (≈ 59.9 µM)	–	0.06 (≈ 0.115 µM)	0.24 (≈ 0.46 µM)	0.06 (≈ 0.115 µM)	0.49 (≈ 0.939 µM)	7.81 (≈ 15 µM)	CCOc1ccc(-n2nc(C(=O)Nc3ccc(S(=O)(=O)Nc4onc(C)c4C)cc3)c(N)c2C#N)cc1	20	19.6	18.9	16.4	–	25.1	23	24.6	21.9	18.2
0.06 (≈ 0.0691 µM)	0.007 (≈ 0.00806 µM)	0.12 (≈ 0.138 µM)	0.24 (≈ 0.276 µM)	–	0.03 (≈ 0.0346 µM)	0.49 (≈ 0.564 µM)	3.9 (≈ 4.49 µM)	0.03 (≈ 0.0346 µM)	0.98 (≈ 1.13 µM)	CC(=O)OC[C@H]1O[C@@H](Sc2c(C#N)c(-c3ccc(Cl)cc3)c(C#N)c(=O)n2-c2ccc(S(=O)(=O)Nc3onc(C)c3C)cc2)[C@H](OC(C)=O)[C@@H](OC(C)=O)[C@@H]1OC(C)=O	25.1	29.8	24.2	23.2	–	25.8	22.3	20.3	25.8	21.2
0.98 (≈ 1.84 µM)	0.98 (≈ 1.84 µM)	1.95 (≈ 3.65 µM)	0.98 (≈ 1.84 µM)	–	0.98 (≈ 1.84 µM)	0.98 (≈ 1.84 µM)	31.2 (≈ 58.6 µM)	0.49 (≈ 0.918 µM)	3.9 (≈ 7.31 µM)	COc1ccc(-c2c(C#N)c(S)n(-c3ccc(S(=O)(=O)Nc4onc(C)c4C)cc3)c(=O)c2C#N)cc1	20.6	22.4	19.9	20.6	–	21.4	20.4	16.3	22.4	18.6
0.49 (≈ 0.911 µM)	0.12 (≈ 0.223 µM)	0.49 (≈ 0.911 µM)	0.98 (≈ 1.82 µM)	–	0.24 (≈ 0.446 µM)	0.98 (≈ 1.82 µM)	1.95 (≈ 3.62 µM)	0.24 (≈ 0.446 µM)	3.9 (≈ 7.25 µM)	Cc1noc(NS(=O)(=O)c2ccc(-n3c(S)c(C#N)c(-c4ccc(Cl)cc4)c(C#N)c3=O)cc2)c1C	22.3	24.4	20.2	20.6	–	23.2	21.6	20.2	22.8	19.3
0.98 (≈ 1.9 µM)	0.49 (≈ 0.949 µM)	7.81 (≈ 15.1 µM)	31.2 (≈ 60.5 µM)	–	0.49 (≈ 0.949 µM)	0.98 (≈ 1.9 µM)	1.95 (≈ 3.78 µM)	0.98 (≈ 1.9 µM)	15.6 (≈ 30.3 µM)	COc1ccc(-c2c(C#N)c(N)n(-c3ccc(S(=O)(=O)Nc4onc(C)c4C)cc3)c(=O)c2C#N)cc1	20.3	22.2	18.1	16.2	–	22.3	20.6	19.7	20.9	17.2
